Laboratory results as given in ChEMBL document CHEMBL4038284, “Synthesis of novel quinoline-based 4,5-dihydro-1H-pyrazoles as potential anticancer, antifungal, antibacterial and antiprotozoal agents” (Eur J Med Chem, 2017).
In brackets after ≈: the same amount, converted by molar mass. Activity calls are given as the source filed them. No cut-off for these calls is given here.

Tests used:
OVCAR-8 = experiment: Growth inhibition of human OVCAR8 cells at 10 uM incubated for 48 hrs by sulforhodamine B assay; assay type: functional, cell-based
How it was run: (§1)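 NCI 60-line panel, single 10 μM dose. Cells were grown in RPMI-1640 with 5% FBS and 2 mM L-glutamine and pre-incubated 24 h before compound addition (DMSO stock). Exposure was 48 h at 37 °C, 5% CO2. Cells were fixed with cold TCA (10% final), stained with 0.4% SRB, bound dye dissolved in 10 mM Tris base, A515 read. Growth was taken relative to time-zero and untreated control plates.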

ACHN = experiment: Growth inhibition of human ACHN cells at 10 uM incubated for 48 hrs by sulforhodamine B assay; assay type: functional, cell-based
How it was run: (§2)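 NCI 60-cell-line screen at a single 10 µM dose. Cells in RPMI-1640 with 5% FBS and 2 mM L-glutamine, pre-incubated 24 h, then treated for 48 h at 37 °C. TCA fixation, sulforhodamine B staining, absorbance at 515 nm. Percentage growth calculated against time-zero and untreated controls.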

DU-145 = experiment: Growth inhibition of human DU145 cells at 10 uM incubated for 48 hrs by sulforhodamine B assay; assay type: functional, cell-based; how it was run: as §2
CCRF-CEM = experiment: Growth inhibition of human CCRF-CEM cells at 10 uM incubated for 48 hrs by sulforhodamine B assay; assay type: functional, cell-based; how it was run: as §2
UO-31 = experiment: Growth inhibition of human UO31 cells at 10 uM incubated for 48 hrs by sulforhodamine B assay; assay type: functional, cell-based
How it was run: (§3)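 NCI-60 single-dose screen at 10 µM for 48 h. Cells were grown in RPMI-1640 with 5% FBS and 2 mM L-glutamine and preincubated 24 h before compound. Time-zero plates were TCA-fixed at compound addition. After exposure, cells were TCA-fixed, stained with SRB and read at 515 nm. Percentage growth was calculated against time-zero and untreated-control absorbances.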

Candida albicans [1] = experiment: Growth inhibition of Candida albicans ATCC 10231 at 7.8 ug/ml incubated for 48 hrs under dark condition by broth microdilution method relative to control; assay type: functional; conditions: ATCC 10231, 48 h, read-out: GI
How it was run: (§4)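 CLSI M27-A3 broth microdilution in RPMI-1640, DMSO ≤1%. Inoculum 1-5 × 10^3 CFU/mL. Incubated 48 h at 30 °C, dark. % inhibition = 100 − (OD405 test − sterility control)/(OD405 growth control − sterility control), with growth and sterility control wells. Triplicate.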

Trypanosoma cruzi = experiment: Antitrypanosomal activity against Trypanosoma cruzi Tulahuen intracellular amastigote harboring LacZ infected in human U937 cells after 72 hrs by CPRG/Nonidet reagent based spectrophotometric method; assay type: functional, cell-based; conditions: U-937, 72 h
How it was run: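 U-937 cells at 2.5 × 10^5 cells/mL in RPMI-1640 with 10% serum and 0.1 µg/mL PMA were infected with β-galactosidase-transfected Tulahuen epimastigotes at 5 parasites per cell. Infected cells were exposed to 50, 12.5, 3.125 and 0.78 µg/mL for 72 h. CPRG (100 uM) and 0.1% Nonidet P-40 were added for 3 h, read at 570 nm. EC50 by Probit. Triplicate, at least two experiments; benznidazole as reference.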

Cryptococcus neoformans [2] = experiment: Growth inhibition of Cryptococcus neoformans ATCC 32264 at 3.4 ug/ml incubated for 48 hrs under dark condition by broth microdilution method relative to control; assay type: functional; conditions: ATCC 32264, 48 h, read-out: GI
NCI/ADR-RES = experiment: Growth inhibition of human NCI/ADR-RES cells at 10 uM incubated for 48 hrs by sulforhodamine B assay; assay type: functional, cell-based; how it was run: as §1
OVCAR-5 = experiment: Growth inhibition of human OVCAR5 cells at 10 uM incubated for 48 hrs by sulforhodamine B assay; assay type: functional, cell-based; how it was run: as §1
KM12 = experiment: Growth inhibition of human KM12 cells at 10 uM incubated for 48 hrs by sulforhodamine B assay; assay type: functional, cell-based; how it was run: as §1
NCI-H23 = experiment: Growth inhibition of human NCI-H23 cells at 10 uM incubated for 48 hrs by sulforhodamine B assay; assay type: functional, cell-based; how it was run: as §1
MCF7 = experiment: Growth inhibition of human MCF7 cells at 10 uM incubated for 48 hrs by sulforhodamine B assay; assay type: functional, cell-based; how it was run: as §1
Candida albicans [3] = experiment: Growth inhibition of Candida albicans ATCC 10231 at 15.62 ug/ml incubated for 48 hrs under dark condition by broth microdilution method relative to control; assay type: functional; conditions: ATCC 10231, 48 h, read-out: GI; how it was run: as §4
TK-10 = experiment: Growth inhibition of human TK10 cells at 10 uM incubated for 48 hrs by sulforhodamine B assay; assay type: functional, cell-based; how it was run: as §3
NCI-H322M = experiment: Growth inhibition of human NCI-H322M cells at 10 uM incubated for 48 hrs by sulforhodamine B assay; assay type: functional, cell-based; how it was run: as §1
SNB-75 = experiment: Growth inhibition of human SNB75 cells at 10 uM incubated for 48 hrs by sulforhodamine B assay; assay type: functional, cell-based; how it was run: as §3
MDA-MB-231 = experiment: Growth inhibition of human MDA-MB-231 cells at 10 uM incubated for 48 hrs by sulforhodamine B assay; assay type: functional, cell-based; how it was run: as §1
Staphylococcus aureus = experiment: Antibacterial activity against methicillin-resistant Staphylococcus aureus ATCC 43300 after 24 hrs by resazurin dye based microdilution assay; assay type: functional; conditions: ATCC 43300, 24 h
How it was run: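 Broth microdilution in Mueller Hinton broth, inoculum 5 × 10^5 – 8 × 10^5. Compound stocks diluted in MHB with 5% DMSO and 0.1% Tween 80. Incubation 24 h at 35-37 °C. MIC is the lowest concentration with visible growth inhibition and/or by resazurin (1 mg/mL) read-out. Gentamicin as control. Run in duplicate, replicated at least three times.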

HCC 2998 = experiment: Growth inhibition of human HCC2998 cells at 10 uM incubated for 48 hrs by sulforhodamine B assay; assay type: functional, cell-based; how it was run: as §2
U-937 = experiment: Cytotoxicity against human U937 cells after 72 hrs by MTT assay; assay type: cell-based; conditions: u-937, 72 h
How it was run: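 Exponentially growing U-937 at 1 × 10^5 cells/mL in RPMI-1640 with 10% FBS were exposed to 200, 50, 12.5 and 3.125 µg/mL for 72 h at 37 °C, 5% CO2. MTT for 3 h, stopped with isopropanol/SDS, formazan read at 570 nm, blank-corrected. LC50 by Probit from % viability against untreated cells. Triplicate, at least two independent experiments.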

Candida albicans [4] = experiment: Growth inhibition of Candida albicans ATCC 10231 at 3.4 ug/ml incubated for 48 hrs under dark condition by broth microdilution method relative to control; assay type: functional; conditions: ATCC 10231, 48 h, read-out: GI
A549 = experiment: Growth inhibition of human A549/ATCC cells at 10 uM incubated for 48 hrs by sulforhodamine B assay; assay type: functional, cell-based; how it was run: as §2
Cryptococcus neoformans [5] = experiment: Growth inhibition of Cryptococcus neoformans ATCC 32264 at 125 ug/ml incubated for 48 hrs under dark condition by broth microdilution method relative to control; assay type: functional; conditions: ATCC 32264, 48 h, read-out: GI; how it was run: as §4
Plasmodium falciparum = experiment: Antiplasmodial activity against chloroquine-sensitive Plasmodium falciparum 3D7 assessed as reduction in parasitic LDH activity after 48 hrs by Malstat reagent based […] method; assay type: functional; conditions: 3D7, 48 h
How it was run: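 Unsynchronized P. falciparum 3D7 at 0.5% parasitemia and 1% hematocrit in RPMI with 3% Albumax II. Exposed to 100, 25, 6.25 and 1.56 µg/mL for 48 h at 37 °C under 90% N2/5% CO2/5% O2. After three freeze-thaw cycles, LDH measured with Malstat and NBT/PES, 1 h in the dark, read at 650 nm. IC50 by Probit; triplicate, ≥2 experiments.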

Row | Compound | growth inhibition (GI) (OVCAR-8) | growth inhibition (GI) (ACHN) | growth inhibition (GI) (DU-145) | growth inhibition (GI) (CCRF-CEM) | growth inhibition (GI) (UO-31) | inhibition of growth at 7.8 µg/mL (Candida albicans [1]) [%] | EC50 (Trypanosoma cruzi) [µg/mL] | inhibition of growth at 3.4 µg/mL (Cryptococcus neoformans [2]) [%] | growth inhibition (GI) (NCI/ADR-RES) | growth inhibition (GI) (OVCAR-5) | growth inhibition (GI) (KM12) | growth inhibition (GI) (NCI-H23) | growth inhibition (GI) (MCF7) | inhibition of growth at 15.62 µg/mL (Candida albicans [3]) [%] | growth inhibition (GI) (TK-10) | growth inhibition (GI) (NCI-H322M) | growth inhibition (GI) (SNB-75) | growth inhibition (GI) (MDA-MB-231) | MIC (Staphylococcus aureus) [µg/mL] | growth inhibition (GI) (HCC 2998) | other results
1 | Clc1ccc(C2=NN(c3cc(Cl)cc(Cl)c3)C(c3cccc(Nc4ccnc5cc(Cl)ccc45)c3)C2)cc1 (stereo not given) | inactive | inactive | inactive | inactive | inactive | 6.01 | 19.1 (≈ 33 µM) | 0 | inactive | inactive | inactive | inactive | inactive | 10.8 | inactive | inactive | inactive | inactive | > 1000 | inactive | LC50 (U-937): > 200 µg/mL; inhibition of growth at 3.4 µg/mL (Candida albicans [4]): 1.64%; growth inhibition (GI) (A549): inactive; inhibition of growth at 125 µg/mL (Cryptococcus neoformans [5]): 4.65%; EC50 (Plasmodium falciparum): 11.3 µg/mL (≈ 19.6 µM)
2 | Clc1ccc(C2=NN(c3ccc(Cl)cc3)C(c3cccc(Nc4ccnc5cc(Cl)ccc45)c3)C2)cc1 (stereo not given) | inactive | inactive | inactive | inactive | inactive | 2.96 | 55.8 (≈ 103 µM) | 17.4 | inactive | inactive | inactive | inactive | inactive | 6.09 | inactive | inactive | inactive | inactive | > 1000 | inactive | LC50 (U-937): > 200 µg/mL; inhibition of growth at 3.4 µg/mL (Candida albicans [4]): 0%; growth inhibition (GI) (A549): inactive; inhibition of growth at 125 µg/mL (Cryptococcus neoformans [5]): 46%; EC50 (Plasmodium falciparum): 10.3 µg/mL (≈ 18.9 µM)
3 | O=CN1N=C(c2ccc(Cl)cc2)CC1c1cccc(Nc2ccnc3cc(Cl)ccc23)c1 (stereo not given) | Active | Active | Active | Active | Active | 12 | 0.7 (≈ 1.52 µM) | 37.7 | Active | Active | Active | Active | Active | 22.7 | Active | Active | Active | Active | > 1000 | Active | LC50 (U-937): 0.6 µg/mL (≈ 1.3 µM); inhibition of growth at 3.4 µg/mL (Candida albicans [4]): 9.81%; growth inhibition (GI) (A549): Active; inhibition of growth at 125 µg/mL (Cryptococcus neoformans [5]): 75.7%; EC50 (Plasmodium falciparum): 24.7 µg/mL (≈ 53.6 µM)
